Source: ChEMBL document CHEMBL4689842, “EUbOPEN Chemogenomics Library wave 1” (2021)

System: HEK-293T
Assay: Multiplex assay against HEK293T;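 on Population Tubulin-Different-Phenotype (%): share of the cells with healthy nuclei that show this phenotype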
Format: toxicity, cell-based
Conditions: human
In short: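 Values for tubulin, mitochondrial-mass and membrane-permeability phenotypes are per cents of cells with healthy nuclei. These cells were identified by CellPathfinder machine-learning gating of live cells that had been stained at seeding with Hoechst33342, BioTracker Green Microtubule Cytoskeleton Dye, MitoTracker Red and Annexin V Alexa Fluor 680 and imaged on a CQ1 microscope at 37°C and 5% CO2 after compound addition. The gating first set Hoechst high-intensity objects apart from normal cells, then split normal cells into healthy, pyknosed or fragmented nuclei, and pyknosed cells into mitotic or apoptotic.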

[1] = 12 h, 1 µM, compound concentration 1 uM, replicate 1
[2] = 12 h, 1 µM, compound concentration 1 uM, replicate 2
[3] = 12 h, 10 µM, compound concentration 10 uM, replicate 1
[4] = 12 h, 10 µM, compound concentration 10 uM, replicate 2
[5] = 24 h, 1 µM, compound concentration 1 uM, replicate 1
[6] = 24 h, 1 µM, compound concentration 1 uM, replicate 2
[7] = 24 h, 10 µM, compound concentration 10 uM, replicate 1
[8] = 24 h, 10 µM, compound concentration 10 uM, replicate 2
[9] = 48 h, 1 µM, compound concentration 1 uM, replicate 1
[10] = 48 h, 1 µM, compound concentration 1 uM, replicate 2
[11] = 48 h, 10 µM, compound concentration 10 uM, replicate 1
[12] = 48 h, 10 µM, compound concentration 10 uM, replicate 2

C[C@@H](NCCCc1cccc(C(F)(F)F)c1)c1cccc2ccccc12.Cl [CINACALCET HYDROCHLORIDE]
Population Apoptotic (%) [1]: 48%
Population Fragmented Nuclei (%) [1]: 4%
Population Healthy Nuclei (%) [1]: 49%
Population Hoechst High Intensity Objects (%) [1]: 8%
Population Membrane Permeable-Phenotype (%) [1]: 2%
Population Mitochondria Different-Phenotype (%) [1]: 90%
Population Mitotic Cells (%) [1]: 51%
Population Normal (%) [1]: 91%
Population Pyknosed Nuclei (%) [1]: 46%
Population Tubulin-Different-Phenotype (%) [1]: 72%
Total Cell Count [1]: 382
Population Apoptotic (%) [2]: 16%
Population Fragmented Nuclei (%) [2]: 7%
Population Healthy Nuclei (%) [2]: 32%
Population Hoechst High Intensity Objects (%) [2]: 3%
Population Membrane Permeable-Phenotype (%) [2]: 6%
Population Mitochondria Different-Phenotype (%) [2]: 51%
Population Mitotic Cells (%) [2]: 83%
Population Normal (%) [2]: 96%
Population Pyknosed Nuclei (%) [2]: 60%
Population Tubulin-Different-Phenotype (%) [2]: 67%
Total Cell Count [2]: 158
Population Apoptotic (%) [3]: 87%
Population Fragmented Nuclei (%) [3]: 12%
Population Healthy Nuclei (%) [3]: 13%
Population Hoechst High Intensity Objects (%) [3]: 19%
Population Membrane Permeable-Phenotype (%) [3]: 0%
Population Mitochondria Different-Phenotype (%) [3]: 95%
Population Mitotic Cells (%) [3]: 12%
Population Normal (%) [3]: 80%
Population Pyknosed Nuclei (%) [3]: 74%
Population Tubulin-Different-Phenotype (%) [3]: 95%
Total Cell Count [3]: 195
Population Apoptotic (%) [4]: 80%
Population Fragmented Nuclei (%) [4]: 3%
Population Healthy Nuclei (%) [4]: 11%
Population Hoechst High Intensity Objects (%) [4]: 4%
Population Mitotic Cells (%) [4]: 19%
Population Normal (%) [4]: 95%
Population Pyknosed Nuclei (%) [4]: 84%
Population Tubulin-Different-Phenotype (%) [4]: 90%
Total Cell Count [4]: 193
Population Apoptotic (%) [5]: 40%
Population Healthy Nuclei (%) [5]: 61%
Population Hoechst High Intensity Objects (%) [5]: 7%
Population Membrane Permeable-Phenotype (%) [5]: 1%
Population Mitochondria Different-Phenotype (%) [5]: 77%
Population Mitotic Cells (%) [5]: 59%
Population Normal (%) [5]: 92%
Population Pyknosed Nuclei (%) [5]: 30%
Population Tubulin-Different-Phenotype (%) [5]: 63%
Total Cell Count [5]: 417
Population Apoptotic (%) [6]: 28%
Population Fragmented Nuclei (%) [6]: 8%
Population Healthy Nuclei (%) [6]: 48%
Population Hoechst High Intensity Objects (%) [6]: 4%
Population Membrane Permeable-Phenotype (%) [6]: 6%
Population Mitochondria Different-Phenotype (%) [6]: 47%
Population Mitotic Cells (%) [6]: 71%
Population Normal (%) [6]: 95%
Population Pyknosed Nuclei (%) [6]: 43%
Population Tubulin-Different-Phenotype (%) [6]: 60%
Total Cell Count [6]: 201
Population Apoptotic (%) [7]: 87%
Population Fragmented Nuclei (%) [7]: 15%
Population Healthy Nuclei (%) [7]: 15%
Population Hoechst High Intensity Objects (%) [7]: 19%
Population Membrane Permeable-Phenotype (%) [7]: 3%
Population Mitotic Cells (%) [7]: 12%
Population Normal (%) [7]: 80%
Population Pyknosed Nuclei (%) [7]: 68%
Population Tubulin-Different-Phenotype (%) [7]: 96%
Total Cell Count [7]: 227
Population Apoptotic (%) [8]: 86%
Population Fragmented Nuclei (%) [8]: 4%
Population Healthy Nuclei (%) [8]: 18%
Population Hoechst High Intensity Objects (%) [8]: 8%
Population Membrane Permeable-Phenotype (%) [8]: 6%
Population Mitochondria Different-Phenotype (%) [8]: 100%
Population Mitotic Cells (%) [8]: 13%
Population Normal (%) [8]: 91%
Population Pyknosed Nuclei (%) [8]: 76%
Population Tubulin-Different-Phenotype (%) [8]: 84%
Total Cell Count [8]: 198
Population Apoptotic (%) [9]: 27%
Population Fragmented Nuclei (%) [9]: 7%
Population Healthy Nuclei (%) [9]: 79%
Population Membrane Permeable-Phenotype (%) [9]: 1%
Population Mitochondria Different-Phenotype (%) [9]: 43%
Population Mitotic Cells (%) [9]: 72%
Population Pyknosed Nuclei (%) [9]: 12%
Population Tubulin-Different-Phenotype (%) [9]: 48%
Total Cell Count [9]: 730
Population Apoptotic (%) [10]: 21%
Population Fragmented Nuclei (%) [10]: 3%
Population Healthy Nuclei (%) [10]: 74%
Population Hoechst High Intensity Objects (%) [10]: 5%
Population Membrane Permeable-Phenotype (%) [10]: 9%
Population Mitochondria Different-Phenotype (%) [10]: 23%
Population Mitotic Cells (%) [10]: 78%
Population Normal (%) [10]: 94%
Population Pyknosed Nuclei (%) [10]: 22%
Population Tubulin-Different-Phenotype (%) [10]: 57%
Total Cell Count [10]: 266
Population Apoptotic (%) [11]: 90%
Population Fragmented Nuclei (%) [11]: 24%
Population Healthy Nuclei (%) [11]: 12%
Population Hoechst High Intensity Objects (%) [11]: 18%
Population Membrane Permeable-Phenotype (%) [11]: 0%
Population Mitochondria Different-Phenotype (%) [11]: 100%
Population Mitotic Cells (%) [11]: 9%
Population Normal (%) [11]: 81%
Population Pyknosed Nuclei (%) [11]: 63%
Population Tubulin-Different-Phenotype (%) [11]: 86%
Total Cell Count [11]: 216
Population Apoptotic (%) [12]: 89%
Population Fragmented Nuclei (%) [12]: 6%
Population Healthy Nuclei (%) [12]: 18%
Population Hoechst High Intensity Objects (%) [12]: 9%
Population Membrane Permeable-Phenotype (%) [12]: 8%
Population Mitochondria Different-Phenotype (%) [12]: 94%
Population Mitotic Cells (%) [12]: 10%
Population Normal (%) [12]: 90%
Population Pyknosed Nuclei (%) [12]: 75%
Population Tubulin-Different-Phenotype (%) [12]: 70%
Total Cell Count [12]: 203
